The source of these data is PubChem BioAssay.

Structures are written as SMILES. Activity calls are given as the source filed them.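 How the source made its calls, unless noted: active means viability at or below 10% of carrier control in both of two separate runs; inconclusive means viability at or below 10% in only one of the two runs; inactive means the rest.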

Broadly, the viability is a read-out of living cells in per cent, often relative to untreated cells. The term inhibition denotes the drop in the measured response relative to a control, in per cent.

Test [1] in a line: Her2 expression decrease, cell viability multiplex – SKBR3 breast tumor cells, AlphaScreen, ATP viability, primary screen (AID 461;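 active means Her2 level under about 52% in both replicate screens, with viability over 70% of control, limit read from the data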;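 on Her2 level: lower value means less Her2 protein in the cells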;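 on viability: percent of carrier control wells set as 100% viability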). Conditions: SKBR3 Her2 protein level, 18-24 h, measured here: SKBR3 viability, ATP luminescence, at 10 µM. (In Alpha technology, singlet oxygen from a donor bead excites a nearby acceptor bead.)
For test [2], the target named is Receptor tyrosine-protein kinase erbB-2 (Homo sapiens) (UniProt P04626). Described as above. Particulars: 18-24 h, at 10 µM, stronger effect = lower value.
Chain of Receptor tyrosine-protein kinase erbB-2 (Homo sapiens) (P04626 whole entry, looked up): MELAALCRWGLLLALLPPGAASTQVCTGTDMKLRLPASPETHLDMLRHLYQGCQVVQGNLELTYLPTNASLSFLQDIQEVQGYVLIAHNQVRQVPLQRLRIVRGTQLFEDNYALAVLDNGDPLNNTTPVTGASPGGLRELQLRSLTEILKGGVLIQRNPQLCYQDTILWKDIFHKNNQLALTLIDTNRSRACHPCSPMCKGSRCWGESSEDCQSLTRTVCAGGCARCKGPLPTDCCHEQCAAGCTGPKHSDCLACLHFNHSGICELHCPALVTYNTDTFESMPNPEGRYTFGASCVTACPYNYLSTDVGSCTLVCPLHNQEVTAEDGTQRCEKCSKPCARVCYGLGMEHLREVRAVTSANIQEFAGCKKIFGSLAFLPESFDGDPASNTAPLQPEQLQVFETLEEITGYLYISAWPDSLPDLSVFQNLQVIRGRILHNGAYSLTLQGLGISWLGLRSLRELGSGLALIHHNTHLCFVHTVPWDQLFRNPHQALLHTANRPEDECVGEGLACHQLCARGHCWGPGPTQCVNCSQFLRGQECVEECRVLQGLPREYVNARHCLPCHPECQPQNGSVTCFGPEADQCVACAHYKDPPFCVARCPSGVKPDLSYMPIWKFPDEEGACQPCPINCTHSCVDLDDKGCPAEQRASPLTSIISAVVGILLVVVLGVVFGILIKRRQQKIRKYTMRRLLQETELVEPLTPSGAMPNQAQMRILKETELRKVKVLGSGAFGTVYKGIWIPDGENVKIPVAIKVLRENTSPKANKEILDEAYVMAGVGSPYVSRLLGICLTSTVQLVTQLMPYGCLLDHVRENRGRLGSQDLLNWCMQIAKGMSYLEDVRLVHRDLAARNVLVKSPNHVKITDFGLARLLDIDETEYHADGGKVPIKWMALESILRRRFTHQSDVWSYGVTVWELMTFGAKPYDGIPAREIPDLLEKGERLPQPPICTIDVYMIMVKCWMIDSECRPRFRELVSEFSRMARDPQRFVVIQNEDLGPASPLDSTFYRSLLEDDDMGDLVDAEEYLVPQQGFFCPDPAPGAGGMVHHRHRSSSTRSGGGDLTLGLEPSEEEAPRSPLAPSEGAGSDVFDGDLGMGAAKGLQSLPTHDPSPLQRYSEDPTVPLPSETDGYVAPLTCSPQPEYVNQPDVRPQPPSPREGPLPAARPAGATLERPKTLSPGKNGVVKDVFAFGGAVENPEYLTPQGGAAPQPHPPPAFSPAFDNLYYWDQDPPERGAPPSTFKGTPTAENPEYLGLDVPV
Test [3] is described as follows: reduced viability of SK-BR-3 breast cancer cells – cell-based, 24 h, human, pilot screen (AID 572).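 Further: compound exposure lasted between 18 and 24 h rather than exactly 24 h; 100% = carrier-treated control wells.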 Conditions: SK-BR-3 viability, CellTiter-Glo luminescence, at 10 µM, stronger effect = lower value. On the technique in general: ATP-based viability assays read luminescence as a measure of living cells.
Test [4] can be described thus: HUVEC growth inhibition – cell-based, human, primary screen (AID 575;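 active means viability at or below 30% in both replicate assays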;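 further: 100% = median of untreated cell wells with 0.1% DMSO on each plate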). Conditions: HUVEC proliferation, CellTiter-Glo luminescence, 72 h; at 10 µM; stronger effect = lower value. The method, boiled down:
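System: primary human umbilical vein endothelial cells; Quantity: 1250 endothelial cells in each well; Buffer or medium: supplemented EBM, 2% fetal bovine serum; Doses: one dose, 10 µM final, 0.1% DMSO; Incubation: 72 h compound incubation; Technique: ATP-based CellTiter-Glo luminescent read; Evaluation: percent of median DMSO-control luminescence; Controls: vehicle and MePR control wells.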

Test [5] in a line: H69AR cell proliferation blockers – human, duplicate replicates, primary screen (AID 580;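 active means viability at or under a set limit in both replicates, limit being median viability minus 3 SD, cut at about 48% in these data, passing the limit was not always enough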;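 further: 100% = mean luminescence of untreated wells and 0% = no signal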). Conditions: H69AR lung tumor cells viability, ATP luminescence, 72 h; at 10 µM; stronger effect = lower value.
A short description of test [6]: MRP1 drug-resistance reversers in H69AR cells – cell-based, doxorubicin co-treatment, pilot screen (AID 601;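 active means viability loss from added drug above about 55%, and viability with drug at most 40%, in both replicates, limit read from the data, passing the limit was not always enough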). Particulars: CellTiter-Glo, 72 h, at 10 µM; for differential viability (reversal): stronger effect = higher value.
Test [7] is described as follows: yeast transport mutant growth inhibition pilot in 384-well plates, post-Golgi transport modulator project (AID 636; in the data active means inhibition above about 31%). Particulars: absorbance 615 nm, about 18 h, stronger effect = higher value.
Test [8] in a line: growth suppression of yeast trafficking mutant, preliminary HTS, modulators of trafficking downstream of Golgi apparatus project, 1536-format plate, OD 615 nm (AID 637; in the data active means inhibition above about 30%). Particulars: yeast transport mutant growth, absorbance 615 nm, 18 h; stronger effect = higher value.
Setting [9] is: H69AR cells + 2 uM doxorubicin, measured here: viability with 2 uM doxorubicin, stronger effect = lower value.
Setting [10] is: H69AR cells, compound alone cytotoxicity.

In the case of `Cc1ccc2cc(C#N)c(N3CCCC3)nc2c1C`, the viability in test [1] was 77%; in test [3] it was 77% (inactive); in test [4], 91.4% (inactive); in test [5], 74.8% (inactive); in test [6] (setting [9]) it was 78.5%; in test [6] (setting [10]) it was 74.8%. Further, the Her2 level in test [2] is 70.5% (inactive). Further, the differential viability (reversal) in test [6] (H69AR cells + 2 uM doxorubicin) is -3.67% (inactive). Also, the figures for the inhibition in test [7] and in test [8] were -5.27% (inactive) and -2.33% (inactive), respectively.
For the compound `COc1ccc(-n2c(=O)c3c4c(sc3n3c(C)nnc23)CCCC4)cc1`, the viability in test [1] is 78.5%; in test [3], 78.5% (inactive); in test [4], 101% (inactive); in test [5] it was 96.5% (inactive); in test [6] (setting [9]), 80.9%; in test [6] (setting [10]), 96.5%. Further, the Her2 level in test [2] is 94% (inactive). For the same compound, in test [6] (H69AR cells + 2 uM doxorubicin), the differential viability (reversal) was 15.6% (inactive). Also, the inhibition in test [7] was 0.13% (inactive); in test [8], -5.33% (inactive).
As for `O=C(Nc1ccc(O)cc1)C1CCCN1S(=O)(=O)c1ccc(F)cc1` (stereo not given), the viability was 97.5% in test [1]; 97.5% (inactive) in test [3]; 91.6% (inactive) in test [4]; 97.3% (inactive) in test [5]; 94.7% in test [6] (setting [9]); 97.3% in test [6] (setting [10]). Also, in test [2], the Her2 level was 92% (inactive). Besides, the differential viability (reversal) in test [6] (H69AR cells + 2 uM doxorubicin) was 2.53% (inactive). The inhibition in test [7] was -1.47% (inactive); in test [8], 1.64% (inactive).
Turning to `CCCCCOC(=O)CSc1nnc(-c2cc(OC)c(OC)c(OC)c2)o1`, the viability is 84.5% in test [1]; 84.5% (inactive) in test [3]; 104% (inactive) in test [4]; 104% (inactive) in test [5]; 93.2% in test [6] (setting [9]); 104% in test [6] (setting [10]). The Her2 level in test [2] was 69.5% (inactive). Also, the differential viability (reversal) in test [6] (H69AR cells + 2 uM doxorubicin) was 10.6% (inactive). Further, the inhibition in test [7] is -5% (inactive); in test [8], -6.5% (inactive).
In the case of `CCCc1nnc2n1N=C(c1ccc(OC)c(OC)c1)CS2`, the viability in test [1] is 85%; in test [3] it was 85% (inactive); in test [4], 68.7% (inactive); in test [5], 69.9% (inactive); in test [6] (setting [9]), 66.8%; in test [6] (setting [10]), 69.9%. Moreover, the Her2 level in test [2] is 80% (inactive). Besides, the differential viability (reversal) in test [6] (H69AR cells + 2 uM doxorubicin) was 3.1% (inactive). The inhibition is -5.33% (inactive) in test [7] and 2.62% (inactive) in test [8].
As to `COc1cccc(C(=O)n2cnnc2N)c1OC`, the viability in test [1] is 120%; in test [3], 120% (inactive); in test [4] it was 89.2% (inactive); in test [5], 89.9% (inactive); in test [6] (setting [9]), 83.1%; in test [6] (setting [10]) it was 89.9%. In addition, in test [2], the Her2 level is 88.5% (inactive). Besides, the differential viability (reversal) in test [6] (H69AR cells + 2 uM doxorubicin) was 6.76% (inactive). Besides, the values for the inhibition in test [7] and in test [8] were -5.6% (inactive) and -3.49% (inactive), respectively.
Turning to `Cc1cc(=O)[nH]c(=S)n1-c1ccccc1`, the viability is 99.5% in test [1]; 99.5% (inactive) in test [3]; 101% (inactive) in test [4]; 100% (inactive) in test [5]; 82.6% in test [6] (setting [9]); 100% in test [6] (setting [10]). Besides, the Her2 level in test [2] is 74.5% (inactive). The differential viability (reversal) in test [6] (H69AR cells + 2 uM doxorubicin) was 17.7% (inactive). The figures for the inhibition in test [7] and in test [8] were -7.03% (inactive) and 3.33% (inactive), respectively.
Regarding `c1csc(-c2nc3nc4ccccc4nc3n2Cc2ccc3c(c2)OCO3)c1`, the viability in test [1] was 98.5%; in test [3] it was 98.5% (inactive); in test [4] it was 61.6% (inactive); in test [5], 78% (inactive); in test [6] (setting [9]) it was 61.6%; in test [6] (setting [10]), 78%. For the same compound, the Her2 level in test [2] is 75% (inactive). In addition, the differential viability (reversal) in test [6] (H69AR cells + 2 uM doxorubicin) is 16.4% (inactive). Also, the inhibition in test [7] was 10.5% (inactive); in test [8] it was 0.79% (inactive).
For `Cn1c(=O)cc(OCC(=O)N2CCN(c3cccc(C(F)(F)F)c3)CC2)c2ccccc21`, the viability in test [1] is 89%; in test [3] it was 89% (inactive); in test [4], 90.7% (inactive); in test [5], 75.3% (inactive); in test [6] (setting [9]), 85.3%; in test [6] (setting [10]) it was 75.3%. In addition, in test [2], the Her2 level is 82% (inactive). The differential viability (reversal) in test [6] (H69AR cells + 2 uM doxorubicin) is -10% (inactive). Besides, the inhibition in test [7] is -6.27% (inactive); in test [8], 5.57% (inactive).
On to `COc1cccc(C(=O)Nc2ccc(N(C)C)cc2)c1OC`, for which the viability in test [1] was 97%; in test [3], 97% (inactive); in test [4] it was 90% (inactive); in test [5] it was 90.9% (inactive); in test [6] (setting [9]), 80.5%; in test [6] (setting [10]), 90.9%. Moreover, the Her2 level in test [2] was 78.5% (inactive). In test [6] (H69AR cells + 2 uM doxorubicin), the differential viability (reversal) was 10.3% (inactive). Moreover, the inhibition in test [7] was -3.68% (inactive); in test [8], -1.27% (inactive).
As to `COc1ccc(S(=O)(=O)N(C)CC(=O)N2CCCCC2)cc1Cl`, the viability is 80% in test [1]; 80% (inactive) in test [3]; 96.6% (inactive) in test [4]; 93.5% (inactive) in test [5]; 87.4% in test [6] (setting [9]); 93.5% in test [6] (setting [10]). The Her2 level in test [2] is 106% (inactive). Moreover, the differential viability (reversal) in test [6] (H69AR cells + 2 uM doxorubicin) is 6.07% (inactive). The results for the inhibition in test [7] and in test [8] were -5.41% (inactive) and 1.8% (inactive), respectively.
Turning to `CCCC(NC(=O)c1ccccc1)c1nc2ccccc2n1Cc1ccc(C(=O)OC)o1` (stereo not given), the viability in test [1] is 98%; in test [3], 98% (inactive); in test [4], 85.4% (inactive); in test [5], 95% (inactive); in test [6] (setting [9]), 90.9%; in test [6] (setting [10]), 95%. Also, in test [2], the Her2 level was 105% (inactive). For the same compound, in test [6] (H69AR cells + 2 uM doxorubicin), the differential viability (reversal) was 4.1% (inactive). The inhibition in test [7] was -2.76% (inactive); in test [8], -9.17% (inactive).
As for `CC(C)(CO)NC(=O)CCCOc1ccc(Cl)cc1Cl`, the viability is 97% in test [1]; 97% (inactive) in test [3]; 84.5% (inactive) in test [4]; 98.1% (inactive) in test [5]; 79.2% in test [6] (setting [9]); 98.1% in test [6] (setting [10]). In test [2], the Her2 level is 104% (inactive). In addition, the differential viability (reversal) in test [6] (H69AR cells + 2 uM doxorubicin) was 19% (inactive). For the same compound, the inhibition in test [7] is -0.26% (inactive); in test [8] it was 0.17% (inactive).
With `CC(=O)NCCn1ccc2ccccc21`, the viability in test [1] was 117%; in test [3], 117% (inactive); in test [4], 96.4% (inactive); in test [5] it was 91.7% (inactive); in test [6] (setting [9]), 95.5%; in test [6] (setting [10]), 91.7%. In test [2], the Her2 level is 106% (inactive). In test [6] (H69AR cells + 2 uM doxorubicin), the differential viability (reversal) was -3.84% (inactive). In addition, the inhibition is -4.13% (inactive) in test [7] and 3.93% (inactive) in test [8].
For `O=C(OCC#CCSc1nnc(-c2ccccc2)o1)c1cccs1`, the viability in test [1] was 130%; in test [3], 130% (inactive); in test [4] it was 98.3% (inactive); in test [5], 94.9% (inactive); in test [6] (setting [9]), 82.8%; in test [6] (setting [10]), 94.9%. The Her2 level in test [2] is 92% (inactive). Moreover, the differential viability (reversal) in test [6] (H69AR cells + 2 uM doxorubicin) was 12.1% (inactive). Moreover, the inhibition in test [7] was -6.13% (inactive); in test [8], -4.92% (inactive).
Consider `O=C(c1ccco1)N1CCN(C(=O)C2CCN(S(=O)(=O)c3cccc4nsnc34)CC2)CC1`, for which the viability was 98.5% in test [1]; 98.5% (inactive) in test [3]; 104% (inactive) in test [4]; 83.5% (inactive) in test [5]; 75% in test [6] (setting [9]); 83.5% in test [6] (setting [10]). The Her2 level in test [2] was 102% (inactive). Moreover, the differential viability (reversal) in test [6] (H69AR cells + 2 uM doxorubicin) is 8.47% (inactive). Also, the inhibition was -4.27% (inactive) in test [7] and -1.48% (inactive) in test [8].
